Measured values taken from ChEMBL document CHEMBL1139333, “Search for new pharmacophores for antimalarial activity. Part I: synthesis and antimalarial activity of new 2-methyl-6-ureido-4-quinolinamides” (Bioorg Med Chem, 2009).
Values after ≈ are worked out from the molar mass of the structure shown.

What was measured:
Klebsiella pneumoniae = test: Antibacterial activity against Klebsiella pneumoniae after 24 hrs by NCCLS method; assay type: functional
How it was run: (§1)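 Bacteria grown on nutrient agar at 37 °C for 24 h, then suspended in normal saline with 0.05% Tween 20 at about […] cells/mL (0.5 McFarland). MIC by NCCLS broth microdilution in Mueller Hinton broth with twofold serial dilutions. Compounds were dissolved in DMSO at 1 mg/mL (stock). Growth, drug and blank controls were included.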

Pseudomonas aeruginosa = test: Antibacterial activity against Pseudomonas aeruginosa after 24 hrs by NCCLS method; assay type: functional; how it was run: as §1
Plasmodium falciparum [1] = test: Antimalarial effect as schizonticidal activity against chloroquine-sensitive Plasmodium falciparum 3D7 after 40 hrs; details: 3D7, 40 h
Staphylococcus aureus = test: Antibacterial activity against Staphylococcus aureus after 24 hrs by NCCLS method; assay type: functional; how it was run: as §1
Plasmodium falciparum [2] = test: Antimalarial activity against chloroquine-sensitive Plasmodium falciparum 3D7 infected erythrocytes after 72 hrs by MSF assay; details: 3D7, 72 h
Escherichia coli = test: Antibacterial activity against Escherichia coli after 24 hrs by NCCLS method; assay type: functional; how it was run: as §1
Enterococcus faecalis = test: Antibacterial activity against Streptococcus faecalis after 24 hrs by NCCLS method; assay type: functional; how it was run: as §1
[3] = test system: Plasmodium yoelii nigeriensis; test: Antimalarial activity at day 28 against Plasmodium yoelii nigeriensis MDR infected Swiss mice (Mus musculus) at 100 mg/kg peroral dose for 7 days; assay type: functional; details: route oral
[4] = Selectivity index, ratio of CC50 for african green monkey (Cercopithecus aethiops) Vero cells to IC50 for Plasmodium falciparum 3D7; assay type: functional
[5] = test system: Plasmodium yoelii nigeriensis; test: Antimalarial activity as parasitaemia against Plasmodium yoelii nigeriensis MDR infected Swiss mice (Mus musculus) at 100 mg/kg peroral dose over 4 days; details: route oral
[6] = test system: Plasmodium yoelii nigeriensis; test: Antimalarial activity as reduced parasitaemia after 28 days against Plasmodium yoelii nigeriensis MDR infected Swiss mice (Mus musculus) at 100 mg/kg peroral dose over 4 days; assay type: functional; parameters: scale not given: the % may be the effect or the level left; details: route oral
How it was run: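 Swiss mice of either sex (25 g) inoculated on day 0 with 1 × 10⁶ P. yoelii nigeriensis MDR parasitized cells. Groups of five mice received an aqueous suspension orally at 100 mg/kg from day 0 to day 3. Five vehicle-only mice served as controls. Parasitemia was read from tail-vein thin blood smears on days 4, 7, 14, 21 and 28, or until death.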

[7] = test system: Plasmodium yoelii nigeriensis; test: Antimalarial activity day 28 against Plasmodium yoelii nigeriensis MDR infected Swiss mice (Mus musculus) as reduced parasitaemia at 100 mg/kg peroral dose for 7 days; assay type: functional; parameters: scale not given: the % may be the effect or the level left; details: route oral
Plasmodium yoelii [8] = test: Antimalarial activity as parasitaemia after 28 days against chloroquine-resistant Plasmodium yoelii N67 infected Swiss mice (Mus musculus) at 50 mg/kg peroral dose over 4 days; assay type: functional; details: route oral
How it was run: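 Swiss mice (25 g, either sex, n=5) infected on day 0 with 1 × 10⁶ P. yoelii N67 chloroquine-resistant parasitized cells. Test compounds were given orally as an aqueous suspension at 50 mg/kg from day 0 to 3; vehicle controls were run alongside. Parasitaemia was counted on tail-vein thin smears on days 4, 7, 14, 21 and 28, or until death.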

Plasmodium yoelii [9] = test: Antimalarial activity as parasitaemia after 28 days against chloroquine-resistant Plasmodium yoelii N67 infected Swiss mice (Mus musculus) at 50 mg/kg peroral dose over 7 days; assay type: functional; details: route oral
Plasmodium yoelii [10] = test: Antimalarial activity as reduced parasitaemia after 28 days against chloroquine-resistant Plasmodium yoelii N67 infected Swiss mice (Mus musculus) at 50 mg/kg peroral dose over 7 days; assay type: functional; parameters: scale not given: the % may be the effect or the level left; details: route oral

Row | Compound | MIC (Klebsiella pneumoniae) | MIC (Pseudomonas aeruginosa) | MIC (Plasmodium falciparum [1]) | MIC (Staphylococcus aureus) | IC50 (Plasmodium falciparum [2]) | MIC (Escherichia coli) | MIC (Enterococcus faecalis) | Activity [3] | Selectivity Index [4] | Activity [5] | Activity [6] | Activity [7] | Activity (Plasmodium yoelii [8]) | Activity (Plasmodium yoelii [9]) | Activity (Plasmodium yoelii [10])
1 | Cc1cc(NC(=O)c2cccc(Cl)c2)c2cc(NC(=O)Nc3ccc(Cl)cc3)ccc2n1 | 6.25 µg/mL (≈ 13.4 µM) | 1.56 µg/mL (≈ 3.35 µM) | 1 µg/mL (≈ 2.15 µM) | 3.12 µg/mL (≈ 6.7 µM) | 0.0144 µg/mL (≈ 0.0309 µM) | 12.5 µg/mL (≈ 26.9 µM) | 12.5 µg/mL (≈ 26.9 µM) | – | – | – | – | – | – | – | –
2 | Cc1cc(NC(=O)CN2CCN(C)CC2)c2cc(NC(=O)Nc3cccc(Cl)c3)ccc2n1 | – | – | 0.25 µg/mL (≈ 0.535 µM) | – | 0.013 µg/mL (≈ 0.0278 µM) | – | – | 50% | 549.7 | 18.8% | – | – | – | – | –
3 | Cc1cc(NC(=O)c2ccco2)c2cc(NC(=O)Nc3cccc(C#N)c3)ccc2n1 | – | – | 0.5 µg/mL (≈ 1.22 µM) | – | 0.0004 µg/mL (≈ 0.000972 µM) | – | – | 1.84% | – | 0% | 100% | 91.29% | – | – | –
4 | Cc1cc(NC(=O)CN2CCN(C)CC2)c2cc(NC(=O)Nc3ccc(C)c(Cl)c3)ccc2n1 | 12.5 µg/mL (≈ 26 µM) | > 50 µg/mL | 0.25 µg/mL (≈ 0.52 µM) | – | 0.0033 µg/mL (≈ 0.00686 µM) | 6.25 µg/mL (≈ 13 µM) | – | – | – | – | – | – | 1.67% | 5.15% | –
5 | Cc1cc(NC(=O)c2ccccc2)c2cc(NC(=O)Nc3cc(Cl)cc(Cl)c3)ccc2n1 | 0.04 µg/mL (≈ 0.086 µM) | 12.5 µg/mL (≈ 26.9 µM) | 2 µg/mL (≈ 4.3 µM) | – | – | 0.0025 µg/mL (≈ 0.00537 µM) | 0.01 µg/mL (≈ 0.0215 µM) | – | – | – | – | – | – | – | –
6 | CCN1CCN(CC(=O)Nc2cc(C)nc3ccc(NC(=O)Nc4cc(Cl)cc(Cl)c4)cc23)CC1 | 6.25 µg/mL (≈ 12.1 µM) | – | 0.5 µg/mL (≈ 0.97 µM) | 3.12 µg/mL (≈ 6.05 µM) | – | 12.5 µg/mL (≈ 24.3 µM) | – | – | – | – | – | – | – | – | –
7 | Cc1cc(NC(=O)CN2CCN(C)CC2)c2cc(NC(=O)Nc3ccc(Br)cc3)ccc2n1 | 6.25 µg/mL (≈ 12.2 µM) | 1.56 µg/mL (≈ 3.05 µM) | 1 µg/mL (≈ 1.96 µM) | – | – | 6.25 µg/mL (≈ 12.2 µM) | 6.25 µg/mL (≈ 12.2 µM) | – | – | – | – | – | – | – | –
8 | CCN1CCN(CC(=O)Nc2cc(C)nc3ccc(NC(=O)Nc4ccc(Cl)c(Cl)c4)cc23)CC1 | 12.5 µg/mL (≈ 24.3 µM) | – | 0.5 µg/mL (≈ 0.97 µM) | 6.25 µg/mL (≈ 12.1 µM) | – | – | – | – | – | – | – | – | – | – | –
9 | Cc1cc(NC(=O)CN2CCN(C)CC2)c2cc(NC(=O)Nc3ccc(Cl)c(C(F)(F)F)c3)ccc2n1 | 1.56 µg/mL (≈ 2.92 µM) | 12.5 µg/mL (≈ 23.4 µM) | 0.5 µg/mL (≈ 0.935 µM) | 6.25 µg/mL (≈ 11.7 µM) | 0.0182 µg/mL (≈ 0.034 µM) | 1.56 µg/mL (≈ 2.92 µM) | 3.1 µg/mL (≈ 5.79 µM) | – | 53.4 | – | – | – | 2.28% | 11% | –
10 | Cc1cc(NC(=O)CN2CCCCC2)c2cc(NC(=O)Nc3ccc(Cl)c(C(F)(F)F)c3)ccc2n1 | – | – | 0.25 µg/mL (≈ 0.481 µM) | – | 0.0358 µg/mL (≈ 0.0689 µM) | – | – | 13.83% | 76.5 | 0.27% | – | – | – | – | –
11 | Cc1cc(NC(=O)CN2CCN(C)CC2)c2cc(NC(=O)Nc3ccc(Cl)c(Cl)c3)ccc2n1 | – | 6.25 µg/mL (≈ 12.5 µM) | 0.25 µg/mL (≈ 0.499 µM) | 6.25 µg/mL (≈ 12.5 µM) | 0.0022 µg/mL (≈ 0.00439 µM) | 1.56 µg/mL (≈ 3.11 µM) | 1.56 µg/mL (≈ 3.11 µM) | – | – | – | – | – | 2.55% | 1.5% | 92.9%
12 | Cc1cc(NC(=O)CN2CCN(C)CC2)c2cc(NC(=O)Nc3cc(Cl)cc(Cl)c3)ccc2n1 | – | – | 0.25 µg/mL (≈ 0.499 µM) | – | 0.0004 µg/mL (≈ 0.000798 µM) | 1.56 µg/mL (≈ 3.11 µM) | 3.12 µg/mL (≈ 6.23 µM) | – | 4404.8 | – | – | – | 4.78% | 15.5% | –
13 | GENTAMICIN | 25 µg/mL | 6.25 µg/mL | – | 6.25 µg/mL | – | – | 3.12 µg/mL | – | – | – | – | – | – | – | –
